Laboratory results reported in ChEMBL document CHEMBL3739400, “Penicyclones A-E, Antibacterial Polyketides from the Deep-Sea-Derived Fungus Penicillium sp. F23-2” (J Nat Prod, 2015).

Legend:
A549 = assay: Cytotoxicity against human A549 cells assessed as reduction in cell viability by sulforhodamine B assay; format: functional, cell-based
HeLa = assay: Cytotoxicity against human HeLa cells assessed as reduction in cell viability by MTT assay; format: functional, cell-based
In short: (§1)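 Cytotoxicity was measured by MTT assay on HeLa (human cervical cancer) and BEL-7402 (human hepatocellular carcinoma) cell lines, with doxorubicin as the positive control.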

[1] = Cytotoxicity against human HCT116 cells assessed as reduction in cell viability by sulforhodamine B assay; format: functional, cell-based; conditions: HCT-116
Staphylococcus aureus = assay: Antibacterial activity against Staphylococcus aureus ATCC 6538 assessed as growth inhibition after 24 hrs by broth microdilution method; format: functional; conditions: ATCC 6538, 24 h
In short: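 Broth microdilution assay against Staphylococcus aureus, with penicillin G as the positive control.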

[2] = Cytotoxicity against human Bel7402 cells assessed as reduction in cell viability by MTT assay; format: functional, cell-based; conditions: Bel-7402; in short: as §1
HEK293 = assay: Cytotoxicity against HEK293 cells assessed as reduction in cell viability by sulforhodamine B assay; format: cell-based; conditions: Homo sapiens

COC(=O)[C@H](C)CC[C@@]1(O)C(=O)C=C(C)[C@@H](O)[C@H]1O
0.9 µg/mL: MIC (Staphylococcus aureus)
> 50 µM: IC50 (A549) | IC50 (HeLa) | IC50 [1] | IC50 [2] | IC50 (HEK293)

CC1=CC(=O)[C@](O)(CC[C@@H](C)C(=O)O)[C@H](O)[C@@H]1O
> 50 µM: IC50 (A549) | IC50 (HeLa) | IC50 [1] | IC50 [2] | IC50 (HEK293)
1 µg/mL: MIC (Staphylococcus aureus)

CC1=CC(=O)[C@]2(C/C=C(\C)CCC(=O)O)O[C@@H]2[C@@H]1O
> 50 µM: IC50 (A549) | IC50 (HeLa) | IC50 [1] | IC50 [2] | IC50 (HEK293)
0.5 µg/mL: MIC (Staphylococcus aureus)

CC1=CC(=O)[C@]2(CC/C(C)=C/CC(=O)O)O[C@@H]2[C@@H]1O
> 50 µM: IC50 (A549) | IC50 (HeLa) | IC50 [1] | IC50 [2] | IC50 (HEK293)
0.8 µg/mL: MIC (Staphylococcus aureus)

CC1=CC(=O)[C@]2(CC[C@@H](C)C(=O)O2)[C@H](O)[C@@H]1O
> 50 µM: IC50 (A549) | IC50 (HeLa) | IC50 [1] | IC50 [2] | IC50 (HEK293)
0.3 µg/mL: MIC (Staphylococcus aureus)
